Assays:
Mus musculus [1] = assay: Toxicity in HBV infected transgenic 1.3.32 mouse assessed as change in serum globulin level at 7.9 to 25 mg/kg, po qd for 14 days; format: organism-based; set-up: dose 7.9-25 mg/kg, route oral; conditions: in vivo, 336 h
Outline: (§1)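 HBV-transgenic mice (strain 1.3.32), 10 per group, randomised; oral gavage once daily for 14 days at 25 or 7.9 mg/kg in NMP:Solutol HS15/saline vehicle; vehicle-only group. Weighed before the first dose and after 3 days; observed one hour after each dose. Tail-vein blood taken before dosing, at day 7 and at day 14 necropsy, each 3 h post-dose, for serum chemistry.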

Hepatitis B virus [2] = assay: Antiviral activity against adefovir-resistant Hepatitis B virus harboring polymerase N584T mutant in human HepG2 cells assessed as inhibition of HBsAg secretion by ELISA; format: functional, organism-based
Mus musculus [3] = assay: Acute toxicity in CL57BL/6 mouse assessed as effect on serum amylase level at 25 mg/kg, iv administered as single dose after 24 hrs; format: organism-based; set-up: dose 25 mg/kg, route intravenous; conditions: in vivo
Outline: (§2)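 Female C57BL/6 mice, four per group, randomized, each given one tail-vein injection of a 2 mg/mL solution in 1:1 NMP:Solutol HS15 diluted with saline; a vehicle-only group served as control. Mice were watched for the first hour and sacrificed at 24 h with necropsy. Serum was collected and run on an automated chemistry and electrolyte analyser.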

Mus musculus [4] = assay: Acute toxicity in CL57BL/6 mouse assessed as morbidity at 25 mg/kg, iv administered as single dose after 24 hrs; format: organism-based; set-up: dose 25 mg/kg, route intravenous; conditions: in vivo
Outline: (§3)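 Female C57BL/6 mice, four per group, randomised; single tail-vein bolus in NMP:Solutol HS15 (1:1) diluted with saline to 2 mg/mL, injected within 10 min of preparation; vehicle-only group. Close observation for the first hour; sacrifice and necropsy at 24 h. Whole-blood complete blood counts and serum chemistry, including total bilirubin and total protein, were measured.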

Mus musculus [5] = assay: Toxicity in HBV infected transgenic 1.3.32 mouse assessed as elevation in serum Na+ level at 7.9 to 25 mg/kg, po qd for 14 days; format: organism-based; set-up: dose 7.9-25 mg/kg, route oral; conditions: in vivo, 336 h; outline: as §1
Mus musculus [6] = assay: Acute toxicity in CL57BL/6 mouse assessed as effect on serum albumin level at 25 mg/kg, iv administered as single dose after 24 hrs; format: organism-based; set-up: dose 25 mg/kg, route intravenous; conditions: in vivo; outline: as §2
Mus musculus [7] = assay: Toxicity in HBV infected transgenic 1.3.32 mouse assessed as change in serum alkaline phosphatase level at 7.9 to 25 mg/kg, po qd for 14 days; format: organism-based; set-up: dose 7.9-25 mg/kg, route oral; conditions: in vivo, 336 h; outline: as §1
Mus musculus [8] = assay: Toxicity in HBV infected transgenic 1.3.32 mouse assessed as behavioral changes at 7.9 to 25 mg/kg, po qd for 14 days; format: organism-based; set-up: dose 7.9-25 mg/kg, route oral; conditions: in vivo, 336 h; outline: as §1
Rattus norvegicus [9] = assay: Total body clearance in fasted Sprague-Dawley rat at 5 mg/kg, iv by LC/MS/MS analysis; format: ADME, organism-based; set-up: dose 5 mg/kg, route intravenous; conditions: in vivo
Outline: (§4)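 Male Sprague-Dawley rats, 3 per treatment, carried jugular cannulae and were fasted 12 h with water. Compound was formulated at 2 mg/mL in 1:1 NMP:Solutol HS15 diluted with saline. Dosing was 5 mg/kg iv or 25 mg/kg oral gavage. Blood was drawn predose and at 5, 15, 30 min, 1, 3 and 6 h. Plasma was quantified by LC-MS/MS against an 8-point standard curve.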

Mus musculus [10] = assay: Acute toxicity in CL57BL/6 mouse assessed as effect on serum phosphorus level at 25 mg/kg, iv administered as single dose after 24 hrs; format: organism-based; set-up: dose 25 mg/kg, route intravenous; conditions: in vivo; outline: as §2
Mus musculus [11] = assay: Toxicity in HBV infected transgenic 1.3.32 mouse assessed as mortality at 7.9 to 25 mg/kg, po qd for 14 days; format: organism-based; set-up: dose 7.9-25 mg/kg, route oral; conditions: in vivo, 336 h; outline: as §1
Mus musculus [12] = assay: Toxicity in HBV infected transgenic 1.3.32 mouse assessed as change in serum albumin level at 7.9 to 25 mg/kg, po qd for 14 days; format: organism-based; set-up: dose 7.9-25 mg/kg, route oral; conditions: in vivo, 336 h; outline: as §1
Mus musculus [13] = assay: Acute toxicity in CL57BL/6 mouse assessed as effect on serum K+ level at 25 mg/kg, iv administered as single dose after 24 hrs; format: organism-based; set-up: dose 25 mg/kg, route intravenous; conditions: in vivo; outline: as §2
Mus musculus [14] = assay: Acute toxicity in CL57BL/6 mouse assessed as effect on serum alanine aminotransferase level at 25 mg/kg, iv administered as single dose after 24 hrs; format: organism-based; set-up: dose 25 mg/kg, route intravenous; conditions: in vivo; outline: as §2
Mus musculus [15] = assay: Toxicity in HBV infected transgenic 1.3.32 mouse assessed as elevation in serum bilirubin level at 7.9 to 25 mg/kg, po qd for 14 days; format: organism-based; set-up: dose 7.9-25 mg/kg, route oral; conditions: in vivo, 336 h; outline: as §1
Mus musculus [16] = assay: Toxicity in HBV infected transgenic 1.3.32 mouse assessed as change in serum amylase level at 7.9 to 25 mg/kg, po qd for 14 days; format: organism-based; set-up: dose 7.9-25 mg/kg, route oral; conditions: in vivo, 336 h; outline: as §1
Mus musculus [17] = assay: Acute toxicity in CL57BL/6 mouse assessed as effect on red cell distribution width at 25 mg/kg, iv administered as single dose after 24 hrs; format: organism-based; set-up: dose 25 mg/kg, route intravenous; conditions: in vivo
Outline: (§5)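 Female C57BL/6 mice, four per group, randomized, each given one tail-vein injection of a 2 mg/mL solution in 1:1 NMP:Solutol HS15 diluted with saline; a vehicle-only group served as control. Mice were watched closely for the first hour and sacrificed at 24 h with necropsy. Whole blood was taken for complete blood counts on an automated haematology analyser.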

Mus musculus [18] = assay: Acute toxicity in CL57BL/6 mouse assessed as effect on serum alkaline phosphatase level at 25 mg/kg, iv administered as single dose after 24 hrs; format: organism-based; set-up: dose 25 mg/kg, route intravenous; conditions: in vivo
Outline: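 Female C57BL/6 mice, four per group, randomized, each given one tail-vein injection of a 2 mg/mL solution in 1:1 NMP:Solutol HS15 diluted with saline; a vehicle-only group served as control. Serum was collected and run on an automated chemistry and electrolyte analyser.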

Mus musculus [19] = assay: Toxicity in HBV infected transgenic 1.3.32 mouse assessed as change in serum phosphorus level at 7.9 to 25 mg/kg, po qd for 14 days; format: organism-based; set-up: dose 7.9-25 mg/kg, route oral; conditions: in vivo, 336 h; outline: as §1
Mus musculus [20] = assay: Acute toxicity in CL57BL/6 mouse assessed as effect on mean corpuscular at 25 mg/kg, iv administered as single dose after 24 hrs; format: organism-based; set-up: dose 25 mg/kg, route intravenous; conditions: in vivo; outline: as §5
Rattus norvegicus [21] = assay: Oral bioavailability in fasted Sprague-Dawley rat at 25 mg/kg after 6 hrs by LC/MS/MS analysis; format: ADME, organism-based; conditions: in vivo; outline: as §4
Mus musculus [22] = assay: Acute toxicity in CL57BL/6 mouse assessed as effect on serum globulin level at 25 mg/kg, iv administered as single dose after 24 hrs; format: organism-based; set-up: dose 25 mg/kg, route intravenous; conditions: in vivo; outline: as §2
Mus musculus [23] = assay: Acute toxicity in CL57BL/6 mouse assessed as increase in lymphocytes count at 25 mg/kg, iv administered as single dose after 24 hrs; format: organism-based; set-up: dose 25 mg/kg, route intravenous; conditions: in vivo; outline: as §3
Mus musculus [24] = assay: Acute toxicity in CL57BL/6 mouse assessed as effect on monocytes count at 25 mg/kg, iv administered as single dose after 24 hrs; format: organism-based; set-up: dose 25 mg/kg, route intravenous; conditions: in vivo; outline: as §5
Mus musculus [25] = assay: Toxicity in HBV infected transgenic 1.3.32 mouse assessed as change in blood urea nitrogen level at 7.9 to 25 mg/kg, po qd for 14 days; format: organism-based; set-up: dose 7.9-25 mg/kg, route oral; conditions: in vivo, 336 h; outline: as §1
Mus musculus [26] = assay: Toxicity in HBV infected transgenic 1.3.32 mouse assessed as change in serum creatinine level at 7.9 to 25 mg/kg, po qd for 14 days; format: organism-based; set-up: dose 7.9-25 mg/kg, route oral; conditions: in vivo, 336 h; outline: as §1
Mus musculus [27] = assay: Acute toxicity in CL57BL/6 mouse assessed as effect on mean corpuscular volume at 25 mg/kg, iv administered as single dose after 24 hrs; format: organism-based; set-up: dose 25 mg/kg, route intravenous; conditions: in vivo; outline: as §5
Mus musculus [28] = assay: Acute toxicity in CL57BL/6 mouse assessed as reduction in platelets count at 25 mg/kg, iv administered as single dose after 24 hrs; format: organism-based; set-up: dose 25 mg/kg, route intravenous; conditions: in vivo; outline: as §3
Hepatitis B virus [29] = assay: Antiviral activity against lamivudine/telbivudine-resistant Hepatitis B virus harboring polymerase M552I mutant in human HepG2 cells assessed as inhibition of HBsAg secretion by ELISA; format: functional, organism-based
Mus musculus [30] = assay: Acute toxicity in CL57BL/6 mouse assessed as effect on hematocrit at 25 mg/kg, iv administered as single dose after 24 hrs; format: organism-based; set-up: dose 25 mg/kg, route intravenous; conditions: in vivo; outline: as §5

Fc1cccc(Cl)c1C1CC(c2ccc(Cl)cc2)Nc2ncnn21 (racemic)
Activity (Mus musculus [1]): Non-toxic | EC50 (Hepatitis B virus [2]): 5.6 µM | Activity (Mus musculus [3]): Non-toxic | Activity (Mus musculus [4]): Non-toxic | Activity (Mus musculus [5]): Toxic | Activity (Mus musculus [6]): Non-toxic | Activity (Mus musculus [7]): Non-toxic | Activity (Mus musculus [8]): Non-toxic | CL (Rattus norvegicus [9]): 12 mL/min/kg | Activity (Mus musculus [10]): Non-toxic | Activity (Mus musculus [11]): Non-toxic | Activity (Mus musculus [12]): Non-toxic | Activity (Mus musculus [13]): Non-toxic | Activity (Mus musculus [14]): Non-toxic | Activity (Mus musculus [15]): Toxic | Activity (Mus musculus [16]): Non-toxic | Activity (Mus musculus [17]): Non-toxic | Activity (Mus musculus [18]): Non-toxic | Activity (Mus musculus [19]): Non-toxic | Activity (Mus musculus [20]): Non-toxic | F (Rattus norvegicus [21]): 31% | Activity (Mus musculus [22]): Non-toxic | Activity (Mus musculus [23]): Toxic | Activity (Mus musculus [24]): Non-toxic | Activity (Mus musculus [25]): Non-toxic | Activity (Mus musculus [26]): Non-toxic | Activity (Mus musculus [27]): Non-toxic | Activity (Mus musculus [28]): Toxic | EC50 (Hepatitis B virus [29]): 9.1 µM | Activity (Mus musculus [30]): Non-toxic

— ChEMBL document CHEMBL1811844, “Design, synthesis, and biological evaluation of triazolo-pyrimidine derivatives as novel inhibitors of hepatitis B virus surface antigen (HBsAg) secretion” (J Med Chem, 2011)
